Shown are actives, neighbours in structure and some others; about 3.1% of the full set was active somewhere.
TbHK1 inh: blocks Trypanosoma brucei hexokinase 1 activity. AID 1430. actives 0.11% (n = 220,000). inhibition, % at 10 µM. recombinant TbHK1, G6PDH-coupled NADH A340;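 active means inhibition of 50% or more in the single-dose primary screen; inactive means inhibition below 50%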
HSF1 inh: HSF1 inhibition | NIH3T3-HGL HSE-luciferase, MG132-induced, luminescence 8 h; active compounds read low | activity change, negative = inhibition, % at 7.5 µM (by protocol) | actives 0.77% (n = 300,000);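 active means more than half of replicate wells show activity change below -50%, luminescence cut by over half; inconclusive means some wells, but at most half, below -50%; inactive means no replicate well below -50%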;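 further: luciferase reports HSF-1 transcriptional activity via heat shock element; 0% = median of DMSO wells and -100% = zero luminescence signal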
Hsp70 activator: Hsp70 transcriptional activation, primary screen | HeLa Hsp70 promoter luciferase reporter, luminescence; scaled: vehicle 0, proteasome-inhibitor control 100% | activation, % at 10 µM | actives 0.04% (n = 200,000) | AID 1203;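 active means activation above the mean across all tested compounds plus 3 SD, cutoff set per campaign, cut at about 5.5% in these data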;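 further: 100% = MG132 at 30 µM as the positive control and 0% = DMSO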
HSP90 inh: blocks HSP90-mediated luciferase refolding in reticulocyte lysate | Rabbit reticulocyte lysate, luciferase refolding luminescence, 3 h | inhibition, % at 5.6 µM | actives 0.91% (n = 290,000);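 active means inhibition above the screen-wide mean plus 3 SD, computed separately per campaign, cut at about 16% in these data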;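 further: 0% = DMSO wells and 100% = 60 µM geldanamycin wells; inhibitors lower the luminescence because luciferase stays unfolded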
HSF1 activator: increases HSF-1 driven luciferase reporter signal | NIH3T3-HGL HSF-1 luciferase reporter, MG132, 8 h; 100% = twice DMSO control signal | activation, % at 9 µM | actives 1.7% (n = 300,000) | AID 504408;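 active means mean replicate activation of at least 50% with a set share of replicates each reaching 50%; inconclusive means only one of those two conditions met; inactive means mean below 50% and too few replicates reaching it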;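 further: 0% = median of the neutral control wells and 100% = twice that signal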
HKDC1 inh: inhibitors of human hexokinase HKDC1; Q2TB90; recombinant HKDC1, G6PDH/diaphorase resazurin coupled fluorescence; inhibition, % at 20 µM; actives 0.16% (n = 340,000);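 active means inhibition above about 35% when tested at 20 µM, limit read from the data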;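 further: plate controls were DMSO wells with enzyme for no effect and DMSO wells lacking enzyme for full effect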
Target sequence (Q2TB90 whole entry, looked up): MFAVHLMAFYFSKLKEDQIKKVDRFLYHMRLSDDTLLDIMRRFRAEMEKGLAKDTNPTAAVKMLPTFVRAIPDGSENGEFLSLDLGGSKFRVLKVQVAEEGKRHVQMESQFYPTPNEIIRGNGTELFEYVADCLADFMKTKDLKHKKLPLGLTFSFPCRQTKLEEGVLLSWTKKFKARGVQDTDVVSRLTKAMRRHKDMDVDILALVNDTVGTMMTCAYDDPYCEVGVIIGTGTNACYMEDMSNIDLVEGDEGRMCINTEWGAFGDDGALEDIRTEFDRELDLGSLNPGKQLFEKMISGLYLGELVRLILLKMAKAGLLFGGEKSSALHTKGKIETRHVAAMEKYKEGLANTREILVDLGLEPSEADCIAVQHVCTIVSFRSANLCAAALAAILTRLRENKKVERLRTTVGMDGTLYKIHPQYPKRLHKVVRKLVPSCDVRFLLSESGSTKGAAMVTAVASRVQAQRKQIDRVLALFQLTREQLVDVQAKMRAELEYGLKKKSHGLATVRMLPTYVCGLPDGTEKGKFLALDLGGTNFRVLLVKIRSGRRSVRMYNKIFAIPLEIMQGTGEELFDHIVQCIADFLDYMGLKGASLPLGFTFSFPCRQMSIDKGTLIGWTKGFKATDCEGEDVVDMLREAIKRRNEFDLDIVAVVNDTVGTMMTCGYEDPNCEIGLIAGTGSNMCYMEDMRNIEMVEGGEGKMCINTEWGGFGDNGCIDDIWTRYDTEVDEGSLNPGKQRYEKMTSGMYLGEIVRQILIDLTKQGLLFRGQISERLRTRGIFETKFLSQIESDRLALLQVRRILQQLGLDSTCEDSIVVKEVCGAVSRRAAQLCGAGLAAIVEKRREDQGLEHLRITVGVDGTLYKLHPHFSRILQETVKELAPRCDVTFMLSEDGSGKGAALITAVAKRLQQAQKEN
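test system = in-house recombinant HK5 (HKDC1) enzyme | amount = HKDC1 at 5 µg/mL | control set = DMSO-enzyme wells negative, buffer-substituted wells positive | compound = one dose of 20 µM, 1% DMSO | schedule = reaction time 90 min, room temperature, protected from light | technique = resorufin fluorescence at 613 nm | reagent = glucose with 1 mM ATP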
HKDC1 act conf: confirmation of human HKDC1 activators | shares compounds with HKDC1 inh | recombinant HKDC1, G6PDH/diaphorase resazurin fluorescence; active compounds read low | inhibition, % at 20 µM | actives 14% (n = 740);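 active means inhibition at or below a set negative limit, negative inhibition meaning the enzyme was activated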
* marks the source's active call; other numbers are inactive results.

Screening CCCCN1C(=O)C(=O)c2cc(Cl)ccc21 returned HKDC1 inh 19.
For COc1ccccc1NC(=O)CCCNC(=O)Cn1cnc2sc(C)c(C)c2c1=O the results were HSF1 inh 0, HSP90 inh 3, HSF1 activator 11 and HKDC1 inh 1.
Screening Cc1nc(NC(=O)c2ccccc2O)sc1C returned HSF1 inh 6, HSP90 inh 4, HSF1 activator 13 and HKDC1 inh -1.
Screening CCC(=O)N1N=C(c2ccc(Cl)cc2)CC1c1ccco1 (configuration not stated) returned TbHK1 inh 3, HSF1 inh 7, HSP90 inh 9, HSF1 activator 12 and HKDC1 inh 0.
Cc1cc(Br)c(NC(=O)COC(=O)CC2CC3CCC2C3)c(Br)c1 (configuration not stated) was read as HKDC1 inh -1.
For Cc1[nH]n(-c2ccccc2)c(=O)c1/C=N/Nc1nncc(-c2ccccc2)n1 the results were TbHK1 inh -20, HSF1 inh -14, Hsp70 activator 0, HSP90 inh 1, HSF1 activator -5, HKDC1 inh -47 and HKDC1 act conf -61*.
S=C1Cc2ccccc2N1 was read as TbHK1 inh -6, HSF1 inh -77*, HSP90 inh 5, HSF1 activator -78, HKDC1 inh -303 and HKDC1 act conf -192*.
`C=CCn1c(SCC(=O)Nc2sc3c(c2C#N)CCC(C)C3)nc2cc(C(=O)O)ccc2c1=O` (configuration not stated) gave HKDC1 inh 39* and HKDC1 act conf 33.
For COc1ccc(Br)cc1CN1CCC(N2CCCC2)CC1 the results were HSF1 inh -3, HSP90 inh 2, HSF1 activator -6 and HKDC1 inh -1.
For C[C@@H]1CCCCCCCCC(=O)OCCN1C(=O)OC(C)(C)C the results were HKDC1 inh 3.
For O=C1C(Cl)=C(NCCc2ccccc2)C(=O)c2ccccc21 the results were HKDC1 inh 53* and HKDC1 act conf 59.
For COc1ccc(S(=O)(=O)Nc2ccc(O)c3ccccc23)cc1 the results were TbHK1 inh 5, HSF1 inh 9, Hsp70 activator 0, HSP90 inh 2, HSF1 activator 2, HKDC1 inh 46* and HKDC1 act conf 51.
Screening COc1ccc(-c2c(-c3cc(OC)cc(OC)c3)n(C)c3ccc(-c4ccc5[nH]ccc5c4)cc23)cc1 returned HKDC1 inh -2.
`Cc1ccnc(NC(=O)CCC(=O)N(CC(=O)NC(C)(C)C)c2ccc3c(c2)OCO3)c1` gave HSF1 inh -3, HSP90 inh -2, HSF1 activator -20 and HKDC1 inh -1.
Cc1cc(C(=O)CCl)c(C)n1CCc1ccc(Cl)cc1 was read as TbHK1 inh 3, HSF1 inh 41, Hsp70 activator 0, HSP90 inh -1, HSF1 activator 61*, HKDC1 inh 39* and HKDC1 act conf 10.
Screening Cc1nc2sc3c(NCc4ccco4)ncnc3c2c2c1COC(C)(C)C2 returned TbHK1 inh -16, HSF1 inh -89*, Hsp70 activator 0, HSP90 inh 2, HSF1 activator -92, HKDC1 inh 35* and HKDC1 act conf 37.
`Cc1cccc2c(N=NC(=O)c3ccc(NS(=O)(=O)c4cccs4)cc3)c(O)[nH]c12` gave HKDC1 inh 36* and HKDC1 act conf 63.
`Cn1nc(C(=O)NNC(=O)Cc2ccc(S(=O)(=O)N3CCOCC3)s2)c2ccccc2c1=O` gave HKDC1 inh -2.
`CC(C)c1nc2oc3c(=O)[nH]cnc3c2c2c1COC(C)(C)C2` gave TbHK1 inh -4, HSF1 inh -2, HSP90 inh 3, HSF1 activator 6, HKDC1 inh 36* and HKDC1 act conf 48.
For O=C1CN(c2nc(-c3cccnc3)nc3sc4c(c23)CCCC4)CCN1 the results were TbHK1 inh -19, HSF1 inh -1, Hsp70 activator 0, HSP90 inh -4, HSF1 activator -2 and HKDC1 inh 7.
For CC(=NNC(=S)N1CCN(C2CCCCCC2)CC1)c1ccccn1 the results were HKDC1 inh -42 and HKDC1 act conf -40*.
O=C(O)COc1ccc(/C=N/NC(=O)c2ccc(-c3csc(Nc4ccc(Cl)cc4)n3)cc2)cc1 was read as TbHK1 inh -13, HSF1 inh 6, HSP90 inh -3, HSF1 activator 0, HKDC1 inh 76* and HKDC1 act conf 24.
For O=C(C[C@@H]1C/C=C\CC[C@H](Cc2ccc(F)cc2)C(=O)OC[C@@H]2CCCN2C1=O)N[C@H](CO)Cc1ccccc1 the results were HKDC1 inh 1.
Screening O=C(N/N=C/c1ccc[nH]1)c1sc2ccccc2c1Cl returned TbHK1 inh -2, HSF1 inh -4, Hsp70 activator 0, HSP90 inh 6, HSF1 activator -2, HKDC1 inh -42 and HKDC1 act conf -30.
Cc1oc2ccc(OCc3cccc(Cl)c3)cc2c1C(=O)O was read as HSF1 inh 10, HSP90 inh 3, HSF1 activator 37 and HKDC1 inh 5.
Cc1nn(-c2ccccc2)c(Cl)c1CN(C(=O)CCl)c1ccc(Cl)cc1 was read as TbHK1 inh -3, HSF1 inh -86*, Hsp70 activator 0, HSP90 inh 0, HSF1 activator -85, HKDC1 inh 38* and HKDC1 act conf 13.
Screening O=c1nc(/C=C/c2cc([N+](=O)[O-])ccc2Cl)cc(C(F)(F)F)[nH]1 returned TbHK1 inh -6, HSF1 inh 43, Hsp70 activator 1, HSP90 inh 0, HSF1 activator 75*, HKDC1 inh 30 and HKDC1 act conf 17.
For COC1=CC(=O)C(OC)=C(OC)C1=O the results were HKDC1 inh 76* and HKDC1 act conf 72.

Source: PubChem BioAssay
